Test results: ChEMBL document CHEMBL1944502, “Efficient synthesis and anti-enteroviral activity of 9-arylpurines” (Eur J Med Chem, 2012)

Tests used:
Vero [1] = assay: Cytotoxicity against Coxsackievirus B3 Nancy infected African green monkey Vero cells assessed as change in cell morphology at EC50 after 3 days by microscopic analysis; format: cell-based; details: chlorocebus sabaeus, 72 h
In short: (§1)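 Infected, compound-treated wells were inspected microscopically after the 3-day antiviral incubation. The check looked for virus-induced CPE and for compound-induced alteration of cell morphology, compared with uninfected, untreated control cells.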

[2] = Antiviral activity against Coxsackievirus B3 Nancy infected in african green monkey Vero cells assessed as inhibition of virus-induced cell death after 3 days by spectrophotometry based MTS/PMS assay; format: functional, Coxsackievirus B3 (strain Nancy); details: Enterovirus B, 72 h
In short: (§2)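 Infected cells in 96-well plates received serial compound dilutions plus 100 CCID50 of virus. They were incubated 3 days, until full CPE appeared in untreated virus controls, at 37 °C (35 °C for rhinovirus 14). Viability was read by MTS/PMS at OD 498 nm and converted to % of controls. EC50 was obtained by linear interpolation. Runs were at least triplicate, with microscopic confirmation.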

[3] = Cytotoxicity against African green monkey Vero cells after 3 days by spectrophotometry based MTS/PMS assay; format: cell-based; details: chlorocebus sabaeus
In short: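 Uninfected Vero cultures were handled as in the antiviral set-up: serial compound dilutions for 3 days. Overall metabolism was read by MTS/PMS, and raw values were converted to % of controls. CC50 (50% inhibition of cell metabolism) was obtained by linear interpolation. Each experiment was repeated at least three times.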

Coxsackievirus B4 = assay: Antiviral activity against Coxsackievirus B4 E2 Edwards infected in african green monkey Vero cells assessed as inhibition of virus-induced cytopathogenicity after 3 days by spectrophotometry based MTS/PMS assay; format: functional, organism-based; details: Enterovirus B, 72 h; in short: as §2
[4] = Antiviral activity against Enterovirus 71 BRCR infected in human RD cells assessed as inhibition of virus-induced cell death after 3 days by spectrophotometry based MTS/PMS assay; format: functional, Human enterovirus 71 (strain BRCR); details: Enterovirus A, 72 h; in short: as §2
rhinovirus B14 = assay: Antiviral activity against Human rhinovirus 14 infected in human HeLa cells assessed as inhibition of virus-induced cytopathogenicity after 3 days by spectrophotometry based MTS/PMS assay; format: functional, organism-based; details: Rhinovirus B, 72 h; in short: as §2
Poliovirus 1 = assay: Antiviral activity against Poliovirus type 1 Sabin infected in BGM cells assessed as inhibition of virus-induced cell death after 3 days by spectrophotometry based MTS/PMS assay; format: functional; details: Enterovirus C, 72 h
Vero [5] = assay: Cytotoxicity against Coxsackievirus B4 E2 Edwards infected african green monkey Vero cells assessed as change in cell morphology at EC50 after 3 days by microscopic analysis; format: cell-based; details: chlorocebus sabaeus, 72 h; in short: as §1
[6] = Antiviral activity against drug-resistant Coxsackievirus B3 Nancy infected in african green monkey Vero cells assessed as inhibition of virus-induced cell death after 3 days by spectrophotometry based MTS/PMS assay; format: functional, Coxsackievirus B3 (strain Nancy); details: Enterovirus B, 72 h
[7] = Antiviral activity against Echovirus 11 Gregory infected in BGM cells assessed as inhibition of virus-induced cell death after 3 days by spectrophotometry based MTS/PMS assay; format: functional, Echovirus 11 (strain Gregory); details: Enterovirus B, 72 h; in short: as §2
[8] = Cytotoxicity against Echovirus 11 Gregory infected BGM cells assessed as change in cell morphology at EC50 after 3 days by microscopic analysis; format: cell-based; details: chlorocebus aethiops, 72 h; in short: as §1

Compound	Activity (Vero [1])	EC50 [2]	EC90 [2]	CC50 at 72 h [3]	EC50 (Coxsackievirus B4)	EC50 [4]	EC50 (rhinovirus B14)	EC50 (Poliovirus 1)	Activity (Vero [5])	EC50 [6]	EC50 [7]	Activity [8]
Cc1nc(Cl)c2ncn(-c3cccc(N4CCOC4=O)c3)c2n1	Non-toxic	10.6 µM	15.6 µM	> 200 µM	–	–	–	–	–	–	–	–
CCN(CC)c1cccc(-n2cnc3c(Cl)ncnc32)c1	Non-toxic	15 µM	23 µM	> 100 µM	–	–	–	–	–	–	–	–
CCN(CC)c1cccc(-n2cnc3c(Cl)nc(C)nc32)c1	Non-toxic	10 µM	15 µM	> 100 µM	–	–	–	–	–	–	–	–
CN(C)c1cccc(-n2cnc3c(Cl)ncnc32)c1	Non-toxic	3.8 µM	5 µM	> 100 µM	6.9 µM	> 100 µM	> 100 µM	> 100 µM	Non-toxic	> 100 µM	12.5 µM	–
Cc1nc(Cl)c2ncn(-c3cccc(N(C)C)c3)c2n1	Non-toxic	12 µM	28 µM	> 100 µM	–	–	–	–	–	–	–	–
CN(C)c1ccc(-n2cnc3c(Cl)ncnc32)cc1	Non-toxic	6.3 µM	–	> 100 µM	–	–	–	–	–	–	–	–
Cc1nc(Cl)c2ncn(-c3ccc(N(C)C)cc3)c2n1	Non-toxic	11 µM	–	> 100 µM	–	–	–	–	–	–	–	–
CN(C)c1cccc(-n2c(=O)[nH]c3c(Cl)ncnc32)c1	Non-toxic	16 µM	26 µM	> 100 µM	–	–	–	–	–	–	–	–
Cc1nc(Cl)c2[nH]c(=O)n(-c3cccc(N(C)C)c3)c2n1	Non-toxic	10 µM	15 µM	> 100 µM	–	–	–	–	–	–	–	–
Cc1nc(Cl)c2c(n1)n(-c1cccc(N(C)C)c1)c(=O)n2C	Non-toxic	11.3 µM	18.2 µM	> 200 µM	–	–	–	–	–	–	–	–
CCOC(=O)Oc1nc2c(Cl)nc(C)nc2n1-c1cccc(N(C)C)c1	Non-toxic	12.6 µM	19.9 µM	131 µM	–	–	–	–	–	–	–	–
Cc1nc(Cl)c2nc(OC(=O)Oc3ccccc3)n(-c3cccc(N(C)C)c3)c2n1	–	13.6 µM	14.8 µM	75.9 µM	–	–	–	–	–	–	–	–
CC(=O)Nc1cccc(-n2cnc3c(Cl)ncnc32)c1	–	18.5 µM	24.2 µM	> 174 µM	12.1 µM	> 174 µM	> 100 µM	> 174 µM	Non-toxic	> 50 µM	20.8 µM	Non-toxic
CC(=O)Nc1cccc(-n2cnc3c(Cl)nc(C)nc32)c1	Non-toxic	11.8 µM	17.5 µM	> 200 µM	–	–	–	–	–	–	–	–
CC(=O)N(C)c1cccc(-n2cnc3c(Cl)ncnc32)c1	Non-toxic	7.8 µM	–	> 100 µM	–	–	–	–	–	–	–	–
CC(=O)N(C)c1cccc(-n2cnc3c(Cl)nc(C)nc32)c1	Non-toxic	6.1 µM	8.3 µM	307 µM	13 µM	> 158 µM	> 100 µM	> 158 µM	Non-toxic	> 50 µM	20 µM	Non-toxic
CCN(C(C)=O)c1cccc(-n2cnc3c(Cl)nc(C)nc32)c1	Non-toxic	6.1 µM	10.9 µM	> 200 µM	–	–	–	–	–	–	–	–
CC(=O)N(CC1CC1)c1cccc(-n2cnc3c(Cl)nc(C)nc32)c1	Non-toxic	34.5 µM	52.3 µM	> 200 µM	–	–	–	–	–	–	–	–
O=C1OCCN1c1cccc(-n2cnc3c(Cl)ncnc32)c1	Non-toxic	33.7 µM	47.5 µM	> 200 µM	–	–	–	–	–	–	–	–
O=C1OCCN1c1cccc(-n2c(=O)[nH]c3c(Cl)ncnc32)c1	Non-toxic	8.9 µM	15.3 µM	> 200 µM	24.1 µM	> 151 µM	> 100 µM	> 151 µM	Non-toxic	–	86.9 µM	–
Cc1nc(Cl)c2[nH]c(=O)n(-c3cccc(N4CCOC4=O)c3)c2n1	Non-toxic	25.4 µM	33.5 µM	> 200 µM	–	–	–	–	–	–	–	–
CCOc1ncnc2c1ncn2-c1cccc(NCCO)c1	–	> 200 µM	> 200 µM	> 200 µM	–	–	–	–	–	–	–	–
Cc1nc(Cl)c2ncn(-c3cccc(C(C)(C)O)c3)c2n1	Non-toxic	–	–	> 100 µM	–	–	–	–	–	–	–	–
CC(=O)c1cccc(-n2cnc3c(Cl)ncnc32)c1	Non-toxic	–	–	> 100 µM	28.8 µM	–	> 100 µM	> 100 µM	Non-toxic	> 100 µM	21.6 µM	–
CC(=O)c1cccc(-n2c(=O)[nH]c3c(Cl)nc(C)nc32)c1	Non-toxic	–	–	> 100 µM	–	–	–	–	–	–	–	–
Fc1cccc(F)c1[C@@H]1SCc2nc3cc(C(F)(F)F)ccc3n21	Non-toxic	–	–	> 100 µM	–	–	–	–	–	–	–	–
CC(C)S(=O)(=O)n1c(N)nc2ccc(/C(=N/O)c3ccccc3)cc21 [ENVIROXIME]	Non-toxic	–	–	> 100 µM	–	–	–	–	–	1.3 µM	–	–
